One compound from ChEMBL document CHEMBL3877271, “Antagonizing STAT3 activation with benzo[b]thiophene 1, 1-dioxide based small molecules” (Eur J Med Chem, 2017) can be followed below.

By IC50 is commonly meant the concentration that gives 50% inhibition. A high value points to lower potency.

The test system of one series is A549. As to the kind of experiment: Potency index, ratio of stattic IC50 to compound IC50 for human A549 cells. Type of series: functional.
Series [1] relates to MDA-MB-231. In words: Induction of apoptosis in human MDA-MB-231 cells assessed as early apoptotic cells at 7 uM after 24 hrs by Annexin-V FITC/propidium iodide staining based flow cytometry (reference value: 3.8%). It is filed as functional. In general terms: Flow cytometry measures light scatter and fluorescence of single cells or particles in a stream.
For series [2], the system named is MDA-MB-231. In words: Induction of apoptosis in human MDA-MB-231 cells assessed as late apoptotic cells at 1 uM after 24 hrs by Annexin-V FITC/propidium iodide staining based flow cytometry (reference value: 1.8%). Type of series: functional.
The nature of series [3]: Antiproliferative activity against human A549 cells after 72 hrs by MTT assay. Type of series: functional, cell-based. Particulars: A549, 72 h. Put shortly:
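Cells in RPMI-1640 with 10% FBS, penicillin/streptomycin, 37 °C, 5% CO₂; seeded 3000-5000 cells/well, left overnight (16 h), then medium replaced with fresh medium holding serial dilutions in triplicate for 72 h. MTT read-out; viability = absorbance of treated/solvent control × 100%. Stattic served as reference.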
In general terms: Formazan colour is commonly taken as a measure of viable cells.

The nature of series [4]: Antitumor activity against mouse 4T1 cells implanted in ICR mouse assessed as tumor growth inhibition at 10 mg/kg, ip daily for 11 consecutive days measured on day 12 relative to control. It is filed as functional. As to conditions: 4T1, ip, 288 h, read-out: TGI. The procedure, abridged: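 Male ICR mice, 5 weeks old, inoculated with 2 × 10⁶ 4T1 cells at the right armpit. At 24 h, randomised into groups of 6 and dosed i.p.; vehicle PBS/DMSO (8:2) daily for 11 days. Killed day 12; tumours weighed; TI% = (1 − mean treated/mean control weight) × 100. Tumour p-STAT3 and STAT3 assessed by western blot.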

For series [5], the system named is MDA-MB-231. In words: Induction of apoptosis in human MDA-MB-231 cells assessed as live cells at 5 uM after 24 hrs by Annexin-V FITC/propidium iodide staining based flow cytometry (reference value: 90.3%). Type of series: functional.
Series [6] addresses Signal transducer and activator of transcription 3 (Homo sapiens) (UniProt P40763). As to the kind of experiment: Inhibition of STAT3 dimer DNA binding activity in human MDA-MB-231 nuclear extract at 1 to 5 uM preincubated for 24 hrs followed by addition of [32P]hSIE by electrophoretic mobility shift assay. Put shortly: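 Cells treated 24 h in fresh growth medium. Nuclear extracts of equal total protein incubated with ³²P-labelled hSIE oligonucleotide probe and resolved by EMSA; Stattic 5 µM as comparator.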
(In general: A gel shift assay detects complexes by their altered migration in electrophoresis.)

The test system of series [7] is MDA-MB-231. In words: Potency index, ratio of stattic IC50 to compound IC50 for human MDA-MB-231 cells. It is filed as functional.
Series [8] relates to MDA-MB-231. As to the kind of experiment: Induction of apoptosis in human MDA-MB-231 cells assessed as early apoptotic cells at 1 uM after 24 hrs by Annexin-V FITC/propidium iodide staining based flow cytometry (reference value: 3.8%). Type of series: functional.
The nature of series [9]: Effect on total STAT3 protein level in human MDA-MB-231 cells at 1 to 5 uM after 24 hrs by Western blot method. It is filed as cell-based. As to conditions: mda-mb-231, 24 h. Put shortly: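 MDA-MB-231 cells treated 24 h, trypsinised and lysed in RIPA buffer (50 mM Tris-HCl pH 7.4, 150 mM NaCl, 0.25% deoxycholate, 1% NP-40, 1 mM EDTA, protease inhibitors). Equal total protein from whole-cell lysates immunoblotted; Stattic 5 µM used as comparator.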

The target of series [10] is Signal transducer and activator of transcription 3 (Homo sapiens) (UniProt P40763). In words: Inhibition of STAT3 phosphorylation at Tyr-705 residue in human MDA-MB-231 cells after 24 hrs by Western blot method. It is filed as cell-based.
Series [11] relates to MDA-MB-231. As to the kind of experiment: Induction of apoptosis in human MDA-MB-231 cells assessed as live cells at 1 uM after 24 hrs by Annexin-V FITC/propidium iodide staining based flow cytometry (reference value: 90.3%). Type of series: functional.

Activity calls are given as the source filed them. The rule behind the calls is not given here.

Sequence of Signal transducer and activator of transcription 3 (Homo sapiens) (P40763 whole entry): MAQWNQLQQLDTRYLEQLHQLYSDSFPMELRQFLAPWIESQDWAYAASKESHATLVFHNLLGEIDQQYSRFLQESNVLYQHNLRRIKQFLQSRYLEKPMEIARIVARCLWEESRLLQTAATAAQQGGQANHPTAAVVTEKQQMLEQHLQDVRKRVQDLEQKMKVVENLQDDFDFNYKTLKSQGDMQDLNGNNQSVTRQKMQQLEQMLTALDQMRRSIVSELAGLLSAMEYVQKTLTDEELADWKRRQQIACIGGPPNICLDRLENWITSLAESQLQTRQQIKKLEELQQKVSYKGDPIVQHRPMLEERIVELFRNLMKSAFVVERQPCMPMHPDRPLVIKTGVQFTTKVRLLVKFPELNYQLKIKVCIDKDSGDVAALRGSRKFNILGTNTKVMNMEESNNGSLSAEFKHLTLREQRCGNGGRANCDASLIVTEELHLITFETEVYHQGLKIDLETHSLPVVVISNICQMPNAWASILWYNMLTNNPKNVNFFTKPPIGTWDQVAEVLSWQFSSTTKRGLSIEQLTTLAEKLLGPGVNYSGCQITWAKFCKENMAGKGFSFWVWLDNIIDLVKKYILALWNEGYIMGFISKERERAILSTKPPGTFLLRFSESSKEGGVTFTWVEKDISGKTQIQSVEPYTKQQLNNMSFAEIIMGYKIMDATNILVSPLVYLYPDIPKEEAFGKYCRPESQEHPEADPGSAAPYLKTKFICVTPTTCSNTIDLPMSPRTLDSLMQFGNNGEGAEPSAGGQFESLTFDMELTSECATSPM

`O=S1(=O)C=Cc2cccc(Nc3cccc(C(F)(F)F)c3)c21`: the “Ratio IC50” value with A549 and with MDA-MB-231 [7] was 1.5 - 12 throughout. Moreover, the Activity with MDA-MB-231 [1] was 12.2%; with MDA-MB-231 [2], 3.4%; with MDA-MB-231 [5], 75.3%; with MDA-MB-231 [8], 6.3%; in [9], “Non-Toxic”; in the series on MDA-MB-231 [11] it was 84.2%. Inhibition in series [3] was half-maximal at 360 nM (IC50). In [4], the inhibition in vivo at 10 mg/kg is 61%. Further, in [6], the inhibition entry was “Active”. Further, the inhibition entry in series [10] was “Dose-dependent effect”.
